Data taken from the RNAGym collection of RNA variant scans (doi:10.1038/nmeth.2970).

B1: NELF-E aptamer (parent)
chain: CCCAACGACUGCCGAGCGAGAUUACGCUUGAGCGCCCCACUGAGGAUGCCCACGGGCGAUUGGGGCACGG

Variants of: B1
Test: HiTS-RAP
Settings: with NELF-E (Drosophila)
Procedure, shortened: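 Aptamer DNA templates carrying a T7 promoter and ter site were sequenced on an Illumina GAIIx flowcell, then transcribed in situ by T7 RNA polymerase and halted by GST-Tus (30 minutes, 37°C). Clusters were imaged after 30-minute room-temperature equilibration with NELF-E-mOrange at 0.064 to 1000 nM in HEPES binding buffer, and only the first binding curve was used. Intensities were normalised to sequencing intensity and averaged per sequence. Kd came from weighted Hill fits, keeping fits with variance below 1,000,000.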
With CCCAACGUCUUCCGAGCGAGAUUACGCUUGAGCGCCCCACUGAGGAUGCCCACGGGCGAUUGGGGCACGG the Kd was 6.61 nM. CCCAACGUCUACCGAGCGAGAUUACGCUUGAGCGCCCCACUGAGGAUGCCCACGGGCGAUUGGGGCACGG was tested, and the Kd was 6.46 nM. Variant CCCAACGUCUGCCGAGCGAGAUUACGCUUGAGCGCCCCACUAAGGAUGCCCACGGGCGAUUGGGGCACGG has a Kd of 71.2 nM. Work on CCCAACGUCUGCCGAGCGAGAUUACGCUUGAGCGCCCUACUGAGGAUGCCCACGGGCGAUUGGGGCACGG yielded a Kd of 8.93 nM. Work on CCCAACGUCUGCCGAGCGAGAUUAUGCUUGAGCGCCCCACUGAGGAUGCCCACGGGCGAUUGGGGCACGG yielded a Kd of 6.08 nM. CCCAACGUCUGCCGAGCGAGAUUAGGCUUGAGCGCCCCACUGAGGAUGCCCACGGGCGAUUGGGGCACGG was tested, and the Kd was 6.83 nM. For CCCAACGUCUGCCGAGGGAGAUUACGCUUGAGCGCCCCACUGAGGAUGCCCACGGGCGAUUGGGGCACGG, the Kd was 6.07 nM. With CCCAACGUCUGCCGAGUGAGAUUACGCUUGAGCGCCCCACUGAGGAUGCCCACGGGCGAUUGGGGCACGG the Kd was 5.13 nM. With CCCAACGUCUGCCGAGCGAGAUUACGCUUGAGCGCCCCACUGAGGAUGCCCACGGGUGAUUGGGGCACGG the Kd was 5.42 nM. With CCCAACGUCUGCCGAGCGAGAUUACGUUUGAGCGCCCCACUGAGGAUGCCCACGGGCGAUUGGGGCACGG the Kd was 4.24 nM. Variant CCCAACGUCUGCCGAGCGAGAUUACGCUUGAGCGCCCCACUGAUGAUGCCCACGGGCGAUUGGGGCACGG has a Kd of 25.7 nM. CCCAACGUCUGCCGAGCGAGAUUACGCUUGAGUGCCCCACUGAGGAUGCCCACGGGCGAUUGGGGCACGG showed a Kd of 6.3 nM. In the case of CCCAACGUCUGCCGAGCGAGAUUACGCUUGAGCGCCCCACUGAGGAUGCCCACGGGCGAUUGGGGUACGG, the Kd is reported as 5.31 nM. CCCAACGUCUGCCGAGCGAGAUUACGCUUGAGCGCCCCACUGAGGAUGCCUACGGGCGAUUGGGGCACGG was tested, and the Kd was 10.8 nM. With CCCAACGUCUGCCAAGCGAGAUUACGCUUGAGCGCCCCACUGAGGAUGCCCACGGGCGAUUGGGGCACGG the Kd was 7.4 nM. With CCCAACGUCUGCCUAGCGAGAUUACGCUUGAGCGCCCCACUGAGGAUGCCCACGGGCGAUUGGGGCACGG the Kd was 6.76 nM. Variant CCCAACGUCUGCUGAGCGAGAUUACGCUUGAGCGCCCCACUGAGGAUGCCCACGGGCGAUUGGGGCACGG has a Kd of 4.96 nM. Variant CCCAACGUCUGCAGAGCGAGAUUACGCUUGAGCGCCCCACUGAGGAUGCCCACGGGCGAUUGGGGCACGG has a Kd of 7.3 nM. Work on CCCAACGUCUGCGGAGCGAGAUUACGCUUGAGCGCCCCACUGAGGAUGCCCACGGGCGAUUGGGGCACGG yielded a Kd of 6.33 nM. Work on CCCAACGUCUGCCGAGCGAGAUUACGCUUGAGCGCCCCACUGAGGAUGCCCACAGGCGAUUGGGGCACGG yielded a Kd of 11.3 nM. CCCAACGUCUGCCGAGCGAGAUUACGCUUGAGCACCCCACUGAGGAUGCCCACGGGCGAUUGGGGCACGG showed a Kd of 6.21 nM. CCCAACGUCUGUCGAGCGAGAUUACGCUUGAGCGCCCCACUGAGGAUGCCCACGGGCGAUUGGGGCACGG showed a Kd of 5.4 nM. Variant CCCAACGUCUGGCGAGCGAGAUUACGCUUGAGCGCCCCACUGAGGAUGCCCACGGGCGAUUGGGGCACGG has a Kd of 6.15 nM. CCCAACGUCUGCCGAGCUAGAUUACGCUUGAGCGCCCCACUGAGGAUGCCCACGGGCGAUUGGGGCACGG was tested, and the Kd was 5.91 nM. CCCAACGUCUGCCGAGCAAGAUUACGCUUGAGCGCCCCACUGAGGAUGCCCACGGGCGAUUGGGGCACGG was tested, and the Kd was 5.68 nM. CCCAACGUCUGCCGAGCGAGAUUACACUUGAGCGCCCCACUGAGGAUGCCCACGGGCGAUUGGGGCACGG gave a Kd of 4.2 nM. In the case of CCCAACGUCUGCCGAGCGAUAUUACGCUUGAGCGCCCCACUGAGGAUGCCCACGGGCGAUUGGGGCACGG, the Kd is reported as 6.62 nM. CCCAACGUGUGCCGAGCGAGAUUACGCUUGAGCGCCCCACUGAGGAUGCCCACGGGCGAUUGGGGCACGG was tested, and the Kd was 6.03 nM. For CCCAACGUUUGCCGAGCGAGAUUACGCUUGAGCGCCCCACUGAGGAUGCCCACGGGCGAUUGGGGCACGG, the Kd was 6.55 nM. In the case of CCCAACGUCUGCCGAGCGAGAUUACGCUUAAGCGCCCCACUGAGGAUGCCCACGGGCGAUUGGGGCACGG, the Kd is reported as 5.46 nM. With CCCAACGUCUGCCGAGCGAGAUUACGCUUGAGCGCCCCAGUGAGGAUGCCCACGGGCGAUUGGGGCACGG the Kd was 8.55 nM. With CCCAACGUCUGCCGAUCGAGAUUACGCUUGAGCGCCCCACUGAGGAUGCCCACGGGCGAUUGGGGCACGG the Kd was 7.54 nM. In the case of CCCAACGUCUGCCGAACGAGAUUACGCUUGAGCGCCCCACUGAGGAUGCCCACGGGCGAUUGGGGCACGG, the Kd is reported as 6.74 nM. Variant CCCAACGUCUGCCGAGCGAGAUUACGCUUGAGCGCCCCACUGAGGAUGCUCACGGGCGAUUGGGGCACGG has a Kd of 10.4 nM. CCCAACGUCUGCCGAGCGAGAUUACGCUUGAGCGCCCCACUGAGGAUGCCCAUGGGCGAUUGGGGCACGG showed a Kd of 3.63 nM. In the case of CCCAACGUCUGCCGAGCGAGAUUACGCUUGAGCGUCCCACUGAGGAUGCCCACGGGCGAUUGGGGCACGG, the Kd is reported as 12.5 nM. In the case of CCCAACGUCUGCCGAGCGAGAUUACGCUUGAGCGCCUCACUGAGGAUGCCCACGGGCGAUUGGGGCACGG, the Kd is reported as 13.2 nM. In the case of CCCAACGUCUGCCGAGCGAGAUUACGCUUGAGCGCCACACUGAGGAUGCCCACGGGCGAUUGGGGCACGG, the Kd is reported as 22.1 nM. CCCAACGUCUGCCGAGCGAGAUUACGCUUGAGCGCUCCACUGAGGAUGCCCACGGGCGAUUGGGGCACGG showed a Kd of 8.33 nM.
